Data: ChEMBL document CHEMBL1139225, “Metabolism-based identification of a potent thrombin receptor antagonist” (J Med Chem, 2007)
In brackets after ≈: the same amount, converted by molar mass. Activity calls are given as the source filed them. The calls are words filed in the database; no cut-off is given here.

Columns and labels:
[1] = Solubility of the compound; type: physicochemical
[2] = AUC (0-6h) in rat at 10 mg/kg, po; type: ADME, organism-based; parameters: time < 6 hr, dose 10 mg/kg, route oral; details: plasma
Summary of the method: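 Rat oral pharmacokinetics at 10 mg/kg dosed in 20% HPβCD. Plasma exposure was reported as AUC(0-6).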

[3] = biological target: T1, Proteinase-activated receptor 1 (Homo sapiens, UniProt P25116); test: Displacement of [3H]haTRAP from PAR1 in human platelet membrane; type: cell membranes
T1 sequence (P25116 whole entry): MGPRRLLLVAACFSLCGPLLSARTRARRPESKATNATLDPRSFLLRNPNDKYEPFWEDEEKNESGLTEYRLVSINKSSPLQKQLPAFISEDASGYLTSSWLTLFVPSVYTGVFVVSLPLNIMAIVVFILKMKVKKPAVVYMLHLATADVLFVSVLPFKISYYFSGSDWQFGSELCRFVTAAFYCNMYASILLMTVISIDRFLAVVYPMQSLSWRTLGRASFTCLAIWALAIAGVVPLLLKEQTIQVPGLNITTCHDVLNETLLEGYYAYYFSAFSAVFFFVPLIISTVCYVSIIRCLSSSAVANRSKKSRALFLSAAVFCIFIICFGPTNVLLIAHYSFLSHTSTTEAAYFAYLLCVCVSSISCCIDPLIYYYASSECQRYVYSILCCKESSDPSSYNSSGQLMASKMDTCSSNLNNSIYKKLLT

[4] = AUC (0-24h) in cynomolgus monkey at 1 mg/kg, po; type: ADME, organism-based, Macaca fascicularis; parameters: time < 24 hr, dose 1 mg/kg, route oral; details: plasma
Summary of the method: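 Cynomolgus monkeys received a single oral dose of 1 mg/kg in 20% HPβCD. Blood levels were followed at various time points afterwards.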

Cytochrome P450 2D6 = Cytochrome P450 2D6 (Homo sapiens, UniProt P10635); test: Inhibition of cytochrome P450 2D6 in human liver microsomes up to 10 uM; type: ADME, Microsome
Cytochrome P450 2D6, sequence (P10635 whole entry): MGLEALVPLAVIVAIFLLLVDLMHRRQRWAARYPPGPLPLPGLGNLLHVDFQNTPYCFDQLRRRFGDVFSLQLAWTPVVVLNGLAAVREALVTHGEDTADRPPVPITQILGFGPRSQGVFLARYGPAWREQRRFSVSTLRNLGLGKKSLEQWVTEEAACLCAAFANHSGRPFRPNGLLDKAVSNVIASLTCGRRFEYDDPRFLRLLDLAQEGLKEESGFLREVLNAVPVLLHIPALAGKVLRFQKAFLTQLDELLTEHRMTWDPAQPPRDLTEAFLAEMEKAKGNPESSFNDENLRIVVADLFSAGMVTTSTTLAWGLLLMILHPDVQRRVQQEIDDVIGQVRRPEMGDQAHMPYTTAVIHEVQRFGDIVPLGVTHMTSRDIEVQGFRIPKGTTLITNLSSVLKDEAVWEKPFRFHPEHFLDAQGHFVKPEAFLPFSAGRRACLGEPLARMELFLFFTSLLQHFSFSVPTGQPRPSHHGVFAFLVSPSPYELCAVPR
Summary of the method: (§1)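 Human liver microsomes. The compound was tested at concentrations up to 10 µM for inhibition of CYP2D6, 3A4, 2C9 and 2C19.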

[5] = Bioavailability in cynomolgus monkey; type: ADME, organism-based, Macaca fascicularis; details: in vivo
Platelet [6] = test: Inhibition of haTRAP-induced platelet aggregation in cynomolgus monkey at 3 mg/kg; type: functional, organism-based; parameters: dose 3 mg/kg; details: Macaca fascicularis
Summary of the method: (§2)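 Ex-vivo assay in cynomolgus monkeys. The compound was given orally as a single dose (1 mg/kg or 3 mg/kg in 20% HPβCD). Platelet aggregation induced by haTRAP was then measured in samples taken after dosing, at time points up to 24 h.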

[7] = Inhibition of thrombin-stimulated [3H]thymidine incorporation in human CASMC; type: functional
Summary of the method: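 Human coronary artery smooth muscle cells were stimulated with thrombin. [3H]thymidine incorporation was measured, and an apparent Ki was derived.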

Platelet [8] = test: Inhibition of haTRAP-induced platelet aggregation in cynomolgus monkey at 1 mg/kg after 6 hrs; type: functional, organism-based; parameters: dose 1 mg/kg; details: Macaca fascicularis; summary of the method: as §2
[9] = AUC (0-24h) in Sprague-Dawley rat at 300 mg/kg, po after 1 day; type: ADME, organism-based; parameters: time < 24 hr, dose 300 mg/kg, route oral; details: plasma
Summary of the method: (§3)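 Fed male Sprague Dawley rats, four per group, given the compound orally once daily for 10 consecutive days in 0.4% methylcellulose (100 and 300 mg/kg groups). On day 1 and day 10, plasma concentrations of parent and hydroxylated metabolites were measured at 1, 2, 4, 8, 12 and 24 h, giving AUC(0-24 h) and Cmax.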

Cytochrome P450 3A4 = Cytochrome P450 3A4 (Homo sapiens, UniProt P08684); test: Inhibition of cytochrome P450 3A4 in human liver microsomes up to 10 uM; type: ADME, Microsome; summary of the method: as §1
Cytochrome P450 3A4, sequence (P08684 whole entry): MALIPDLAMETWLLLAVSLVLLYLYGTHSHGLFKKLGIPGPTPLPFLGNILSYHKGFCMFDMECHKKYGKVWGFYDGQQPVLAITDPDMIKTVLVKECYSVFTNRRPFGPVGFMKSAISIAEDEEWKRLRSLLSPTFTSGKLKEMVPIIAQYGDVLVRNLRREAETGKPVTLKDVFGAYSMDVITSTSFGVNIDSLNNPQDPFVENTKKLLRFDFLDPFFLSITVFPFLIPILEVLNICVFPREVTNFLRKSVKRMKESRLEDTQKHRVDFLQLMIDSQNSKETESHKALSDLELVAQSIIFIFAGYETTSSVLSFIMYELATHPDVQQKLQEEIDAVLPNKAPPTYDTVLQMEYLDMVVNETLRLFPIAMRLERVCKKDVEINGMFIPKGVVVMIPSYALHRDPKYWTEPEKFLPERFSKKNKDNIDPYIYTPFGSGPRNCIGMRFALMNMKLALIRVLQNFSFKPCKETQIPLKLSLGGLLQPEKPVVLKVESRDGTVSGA

[10] = Cmax in Sprague-Dawley rat at 300 mg/kg, po after 10 days; type: ADME, organism-based; parameters: dose 300 mg/kg, route oral; details: in vivo; summary of the method: as §3
Platelet [11] = test: Inhibition of ADP-induced human platelet aggregation; type: functional, cell-based
Summary of the method: (§4)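 Washed platelets from healthy human donors who had been aspirin-free for 7 days were preincubated with the compound for 1 h. Aggregation was then triggered by 0.3 µM haTRAP, or by ADP for the specificity test. IC50 was derived for the haTRAP response.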

[12] = Inhibition of haTRAP-induced human platelet aggregation; type: functional, cell-based; summary of the method: as §4
[13] = Inhibition of thrombin-mediated activation of calcium transients in human CASMC; type: functional
Summary of the method: (§5)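 Human coronary artery smooth muscle cells were loaded with the fluorescent calcium dye Fluo-3, and intracellular calcium was read on a fluorometric imaging plate reader. Thrombin served as the agonist in the inhibition format. For the agonist check, cells were treated with the compound alone.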

[14] = Oral absorption in cynomolgus monkey; type: ADME, organism-based, Macaca fascicularis; details: in vivo
[15] = AUC (0-6h) in rat after oral administration; type: ADME, organism-based; parameters: time < 6 hr, route oral; details: plasma
[16] = Inhibition of haTRAP-induced platelet aggregation in cynomolgus monkey at 1 mg/kg after 24 hr; type: functional; details: Macaca fascicularis; summary of the method: as §2
Homo sapiens = species: Homo sapiens; test: Effect on elevation of calcium level in human CASMC; type: functional; summary of the method: as §5
Cytochrome P450 2C9 = Cytochrome P450 2C9 (Homo sapiens, UniProt P11712); test: Inhibition of cytochrome P450 2C9 in human liver microsomes up to 10 uM; type: ADME, Microsome; summary of the method: as §1
Cytochrome P450 2C9, sequence (P11712 whole entry): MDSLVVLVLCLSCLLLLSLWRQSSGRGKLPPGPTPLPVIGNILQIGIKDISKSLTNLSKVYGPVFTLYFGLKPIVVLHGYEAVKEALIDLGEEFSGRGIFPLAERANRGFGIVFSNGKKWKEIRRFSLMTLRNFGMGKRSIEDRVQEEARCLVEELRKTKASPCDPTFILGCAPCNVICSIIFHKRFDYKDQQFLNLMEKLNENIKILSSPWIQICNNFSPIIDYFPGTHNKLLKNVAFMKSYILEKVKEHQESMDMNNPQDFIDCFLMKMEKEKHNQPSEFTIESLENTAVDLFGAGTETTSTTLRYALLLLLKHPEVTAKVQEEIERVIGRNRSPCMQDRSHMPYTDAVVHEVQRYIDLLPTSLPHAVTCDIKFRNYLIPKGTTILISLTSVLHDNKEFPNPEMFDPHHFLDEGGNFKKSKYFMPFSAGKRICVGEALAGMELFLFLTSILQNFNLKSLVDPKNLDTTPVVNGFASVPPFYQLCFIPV

[17] = AUC (0-24h) in Sprague-Dawley rat at 300 mg/kg, po after 10 days; type: ADME, organism-based; parameters: time < 24 hr, dose 300 mg/kg, route oral; details: plasma; summary of the method: as §3
[18] = Cmax in Sprague-Dawley rat at 300 mg/kg, po after 1 day; type: ADME, organism-based; parameters: dose 300 mg/kg, route oral; details: in vivo; summary of the method: as §3
Cytochrome P450 2C19 = Cytochrome P450 2C19 (Homo sapiens, UniProt P33261); test: Inhibition of cytochrome P450 2C19 in human liver microsomes up to 10 uM; type: ADME, Microsome; summary of the method: as §1
Cytochrome P450 2C19, sequence (P33261 whole entry): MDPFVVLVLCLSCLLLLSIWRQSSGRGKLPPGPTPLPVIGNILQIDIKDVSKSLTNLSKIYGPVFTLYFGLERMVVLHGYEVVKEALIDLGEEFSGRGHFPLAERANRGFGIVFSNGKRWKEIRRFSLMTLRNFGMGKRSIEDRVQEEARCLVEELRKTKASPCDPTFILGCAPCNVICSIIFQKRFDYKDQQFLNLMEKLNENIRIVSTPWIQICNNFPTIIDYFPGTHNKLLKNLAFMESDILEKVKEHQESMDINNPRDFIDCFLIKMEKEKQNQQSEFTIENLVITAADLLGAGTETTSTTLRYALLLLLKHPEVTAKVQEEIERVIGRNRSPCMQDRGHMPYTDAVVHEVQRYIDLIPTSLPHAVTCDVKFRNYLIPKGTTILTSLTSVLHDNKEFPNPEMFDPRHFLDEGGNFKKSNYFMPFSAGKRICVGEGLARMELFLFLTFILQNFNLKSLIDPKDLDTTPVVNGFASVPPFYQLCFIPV

[19] = Plasma concentration in cynomolgus monkey at 24 hrs; type: ADME, organism-based, Macaca fascicularis
Summary of the method: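 Cynomolgus monkeys were given an oral dose of 3 mg/kg in 0.4% methylcellulose. Plasma was sampled at 6 and 24 h and analysed by LC-MS/MS.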

Question: With `C[C@H]1OC(=O)[C@@H]2C[C@H]3[C@@H](CCCC3(F)F)[C@H](/C=C/c3ccc(-c4cccc(C(F)(F)F)c4)cn3)[C@H]12` as the compound, how does the solubility [1] read?
Answer: 5 µM (≈ 2.46 µg/mL)

Question: And the AUC(0-t) at 6 h [2]?
Answer: 1200 ng·h/mL

Question: What about the IC50 [3] of the same compound?
Answer: 53 nM

Question: With `C[C@H]1OC(=O)[C@@H]2C[C@@H]3C[C@H](O)CC[C@H]3[C@H](/C=C/c3ccc(-c4cccc(Cl)c4Cl)cn3)[C@H]12` as the compound, how does the IC50 [3] read?
Answer: 16.5 nM

Question: Which IC50 [3] does the source give for `C[C@H]1OC(=O)[C@@H]2C[C@@H]3CC[C@H](O)C[C@H]3[C@H](/C=C/c3ccc(-c4cccc(C(F)(F)F)c4)cn3)[C@H]12` here?
Answer: 845 nM

Question: With `Cc1cccc(-c2ccc(/C=C/[C@H]3[C@@H]4CCC(F)(F)C[C@H]4C[C@H]4C(=O)O[C@H](C)[C@@H]34)nc2)c1` as the compound, how does the IC50 [3] read?
Answer: 80 nM

Question: With `Cc1ccc(-c2ccc(/C=C/[C@H]3[C@@H]4CC[C@@H](O)C[C@H]4C[C@H]4C(=O)O[C@H](C)[C@@H]34)nc2)cc1` as the compound, how does the IC50 [3] read?
Answer: 1370 nM

Question: For `C[C@H]1OC(=O)[C@@H]2C[C@@H]3CC(F)(F)CC[C@H]3[C@H](/C=C/c3ccc(-c4ccccc4F)cn3)[C@H]12`, which IC50 [3] is on record?
Answer: 28 nM

Question: With `C[C@H]1OC(=O)[C@@H]2C[C@@H]3CC[C@@H](O)C[C@H]3[C@H](/C=C/c3ccc(-c4cccc(C(F)(F)F)c4)cn3)[C@H]12` as the compound, how does the IC50 [3] read?
Answer: 481 nM

Question: For `C[C@H]1OC(=O)[C@@H]2C[C@@H]3C[C@H](O)CC[C@H]3[C@H](/C=C/c3ccc(-c4cccc(F)c4)cn3)[C@H]12`, which IC50 [3] is on record?
Answer: 28 nM

Question: With `C[C@H]1OC(=O)[C@@H]2C[C@@H]3CC(=O)CC[C@H]3[C@H](/C=C/c3ccc(-c4cccc(C(F)(F)F)c4)cn3)[C@H]12` as the compound, how does the AUC(0-t) at 24 h [4] read?
Answer: 31 ng·h/mL

Question: Which solubility [1] does the source give for `C[C@H]1OC(=O)[C@@H]2C[C@@H]3CC(F)(F)CC[C@H]3[C@H](/C=C/c3ccc(-c4cccc(C(F)(F)F)c4)cn3)[C@H]12` here?
Answer: 5 µM (≈ 2.46 µg/mL)

Question: And the AUC(0-t) at 6 h [2]?
Answer: 1200 ng·h/mL

Question: What about the IC50 [3] of the same compound?
Answer: 37 nM

Question: With `C[C@H]1OC(=O)[C@@H]2C[C@@H]3C[C@H](O)CC[C@H]3[C@H](/C=C/c3ccc(-c4cccc(C(F)(F)F)c4)cn3)[C@H]12` as the compound, how does the Activity (Cytochrome P450 2D6) read?
Answer: Not Active

Question: What about the bioavailability [5] of the same compound?
Answer: 89%

Question: And the Activity (Platelet [6])?
Answer: Active

Question: What about the Ki [7] of the same compound?
Answer: 22 nM

Question: What about the Activity (Platelet [8]) of the same compound?
Answer: Active

Question: And the AUC(0-t) at 24 h [9]?
Answer: 93000 ng·h/mL

Question: What about the Activity (Cytochrome P450 3A4) of the same compound?
Answer: Not Active

Question: And the Cmax [10]?
Answer: 25000 ng/mL

Question: What about the AUC(0-t) at 24 h [4] of the same compound?
Answer: 3060 ng·h/mL

Question: What about the Activity (Platelet [11]) of the same compound?
Answer: inactive

Question: What about the IC50 [12] of the same compound?
Answer: 60 nM

Question: What about the Ki [13] of the same compound?
Answer: 85 nM

Question: What about the Fa [14] of the same compound?
Answer: 92%

Question: What about the AUC(0-t) at 6 h [15] of the same compound?
Answer: 6130 ng·h/mL

Question: What about the inhibition in vivo at 1 mg/kg [16] of the same compound?
Answer: 60%

Question: And the IC50 [3]?
Answer: 17 nM

Question: What about the Ki [3] of the same compound?
Answer: 11 nM

Question: What about the Activity (Homo sapiens) of the same compound?
Answer: inactive

Question: What about the Activity (Cytochrome P450 2C9) of the same compound?
Answer: Not Active

Question: And the AUC at 24 h [17]?
Answer: 41000 ng·h/mL

Question: What about the Cmax [18] of the same compound?
Answer: 58000 ng/mL

Question: What about the Activity (Cytochrome P450 2C19) of the same compound?
Answer: Not Active

Question: For `C[C@H]1OC(=O)[C@@H]2C[C@H]3[C@@H](CCC[C@@H]3O)[C@H](/C=C/c3ccc(-c4cccc(C(F)(F)F)c4)cn3)[C@H]12`, which concentration at 24 h [19] is on record?
Answer: 160 ng/mL

Question: And the AUC(0-t) at 24 h [9]?
Answer: 49000 ng·h/mL

Question: What about the Cmax [10] of the same compound?
Answer: 79000 ng/mL

Question: And the AUC(0-t) at 6 h [15]?
Answer: 5760 ng·h/mL

Question: And the IC50 [3]?
Answer: 41 nM

Question: And the AUC at 24 h [17]?
Answer: 150000 ng·h/mL

Question: And the Cmax [18]?
Answer: 29000 ng/mL
